Measurements as given in ChEMBL document CHEMBL4359830, “Discovery and structure-activity relationship of novel diphenylthiazole derivatives as BTK inhibitor with potent activity against B cell lymphoma cell lines” (Eur J Med Chem, 2019).

Assays:
[1] = target: Tyrosine-protein kinase BTK (Homo sapiens, UniProt Q06187); assay: Inhibition of human recombinant full length N-terminal His tagged BTK expressed in baculovirus infected Sf9 cells using poly (Glu,Tyr) 4:1 as substrate measured after 60 mins in presence of ATP by ADP-Glo kinase assay
Raji [2] = assay: Antiproliferative activity against human Raji cells at 40 uM measured after 72 hrs by CCK-8 assay relative to control; format: functional; details: Homo sapiens, Raji, 72 h
Procedure, shortened: (§1)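 Ramos or Raji cells in RPMI-1640 with 10% FBS and 1% penicillin-streptomycin at 37 °C, 5% CO2. Seeded at 2000–3000 cells/well one day before compound addition. Exposure 72 h, then CCK-8 with absorbance at 450 nm. […] Single-point inhibition at 40 µM reported as mean ± standard deviation.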

Ramos [3] = assay: Antiproliferative activity against human Ramos cells measured after 72 hrs by CCK-8 assay; format: functional, cell-based; procedure, shortened: as §1
Ramos [4] = assay: Antiproliferative activity against human Ramos cells at 40 uM measured after 72 hrs by CCK-8 assay relative to control; format: functional; details: Homo sapiens, Ramos, 72 h; procedure, shortened: as §1
Raji [5] = assay: Antiproliferative activity against human Raji cells measured after 72 hrs by CCK-8 assay; format: functional, cell-based; procedure, shortened: as §1
Ramos [6] = assay: Potency index, ratio of ibrutinib IC50 to compound IC50 for antiproliferative activity against human Ramos cells; format: functional

Chain of Tyrosine-protein kinase BTK (Q06187 whole entry): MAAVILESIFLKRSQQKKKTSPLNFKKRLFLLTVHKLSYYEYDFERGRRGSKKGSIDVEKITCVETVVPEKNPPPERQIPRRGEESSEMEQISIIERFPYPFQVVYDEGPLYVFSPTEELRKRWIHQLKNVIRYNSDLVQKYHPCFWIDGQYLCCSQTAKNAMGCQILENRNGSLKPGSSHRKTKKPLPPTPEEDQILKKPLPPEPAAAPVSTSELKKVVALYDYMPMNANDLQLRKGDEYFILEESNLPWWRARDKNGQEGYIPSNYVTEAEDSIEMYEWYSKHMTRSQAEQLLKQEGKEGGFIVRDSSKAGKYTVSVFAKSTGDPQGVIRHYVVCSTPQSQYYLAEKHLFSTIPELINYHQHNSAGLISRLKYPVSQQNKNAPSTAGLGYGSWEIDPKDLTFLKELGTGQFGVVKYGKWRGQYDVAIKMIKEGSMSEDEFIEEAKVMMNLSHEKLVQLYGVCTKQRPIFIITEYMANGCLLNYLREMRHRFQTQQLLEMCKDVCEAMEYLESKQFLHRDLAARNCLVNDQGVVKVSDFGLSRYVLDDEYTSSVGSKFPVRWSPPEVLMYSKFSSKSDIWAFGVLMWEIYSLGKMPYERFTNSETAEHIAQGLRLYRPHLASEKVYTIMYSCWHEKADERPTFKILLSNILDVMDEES

SMILES	IC50 [1]	inhibition at 40 µM (Raji [2])	IC50 (Ramos [3])	inhibition at 40 µM (Ramos [4])	IC50 (Raji [5])	Ratio IC50 (Ramos [6])
CN1CCN(c2ccc(Nc3nc(-c4cccc(NC(=O)c5ccc(C(F)(F)F)cc5)c4)sc3C(N)=O)cc2)CC1	0.206 µM	91.8%	1.58 µM	97.8%	3.21 µM	
CN1CCN(c2ccc(Nc3nc(-c4cccc(NC(=O)c5ccccc5F)c4)sc3C(N)=O)cc2)CC1	2.67 µM	97.3%	1.36 µM	95.5%	3.27 µM	10
CN1CCN(c2ccc(Nc3nc(-c4cccc(NC(=O)c5ccccc5)c4)sc3C(=O)O)cc2)CC1		11.9%		26.3%		
CCOC(=O)c1sc(-c2cccc(NC(=O)c3ccc(Cl)cc3)c2)nc1Nc1ccc(N2CCN(C)CC2)cc1		24.3%		46.9%		
CCOC(=O)c1sc(-c2cccc(NC(=O)c3ccc(F)cc3)c2)nc1Nc1ccc(N2CCN(C)CC2)cc1		16.8%		3.53%		
NC(=O)c1sc(-c2cccc(NC(=O)c3ccc(F)cc3)c2)nc1Nc1ccc(C(=O)N2CCOCC2)cc1	0.733 µM	82.5%	13 µM	91.5%	35.4 µM	
CCOC(=O)c1sc(-c2cccc(NC(=O)c3ccc(F)cc3)c2)nc1Nc1ccc(C(=O)N2CCOCC2)cc1		37.3%		31.1%		
CCOC(=O)c1sc(-c2cccc(NC(=O)c3ccco3)c2)nc1Nc1ccc(N2CCN(C)CC2)cc1	0.161 µM	87.6%		50.2%	15.1 µM	
CCOC(=O)c1sc(-c2cccc(NC(=O)c3ccc(N(C)C)cc3)c2)nc1Nc1ccc(N2CCOCC2)cc1	4.2 µM	7.96%		12.3%		
CN1CCN(c2ccc(Nc3nc(-c4cccc(NC(=O)c5ccc(F)c(Cl)c5)c4)sc3C(=O)O)cc2)CC1		87.9%	5.6 µM	98.6%	8.74 µM	
CCOC(=O)c1sc(-c2cccc(NC(=O)c3ccc(C(C)(C)C)cc3)c2)nc1Nc1ccc(N2CCN(C)CC2)cc1		4.22%		21.2%		
CCOC(=O)c1sc(-c2cccc(NC(=O)c3ccccc3F)c2)nc1Nc1ccc(N2CCN(C)CC2)cc1	2.1 µM	89.8%	2 µM	96.3%	9.27 µM	
CN1CCN(c2ccc(Nc3nc(-c4cccc(NC(=O)c5ccc(Cl)cc5)c4)sc3C(N)=O)cc2)CC1	0.614 µM	92.6%	1.36 µM	99%	5.7 µM	10
CN1CCN(c2ccc(Nc3nc(-c4cccc(NC(=O)c5ccco5)c4)sc3C(N)=O)cc2)CC1	0.073 µM	84.3%	19.7 µM	96.7%	37.4 µM	
CN1CCN(c2ccc(Nc3nc(-c4cccc(NC(=O)c5cccc(F)c5)c4)sc3C(N)=O)cc2)CC1		2.78%		16.2%		
O=C(Nc1cccc(-c2nc(Nc3ccc(N4CCOCC4)cc3)c(C(=O)O)s2)c1)c1ccc(C(F)(F)F)cc1	38.1 µM	18.8%	29.5 µM	77.4%		
CCOC(=O)c1sc(-c2cccc(NC(=O)c3ccc(F)cc3)c2)nc1Nc1ccc(N2CCOCC2)cc1		25.8%		3.96%		
CCOC(=O)c1sc(-c2cccc(NC(=O)c3ccc(C(F)(F)F)cc3)c2)nc1Nc1ccc(N2CCN(C)CC2)cc1		33%		18.4%		
CN(C)c1ccc(C(=O)Nc2cccc(-c3nc(Nc4ccc(N5CCOCC5)cc4)c(C(=O)O)s3)c2)cc1	21 µM	24.4%	24.5 µM	74.4%		
CCOC(=O)c1sc(-c2cccc(NC(=O)c3ccc(F)c(Cl)c3)c2)nc1Nc1ccc(N2CCN(C)CC2)cc1		20.7%	29.2 µM	72.5%		
CN1CCN(c2ccc(Nc3nc(-c4cccc(NC(=O)c5ccccc5F)c4)sc3C(=O)O)cc2)CC1	21.9 µM	86.8%	6.3 µM	93.3%	13.9 µM	
CN1CCN(c2ccc(Nc3nc(-c4cccc(NC(=O)c5cccc(F)c5)c4)sc3C(=O)O)cc2)CC1	27.8 µM	76.3%	14 µM	82.7%	35.1 µM	
CN1CCN(c2ccc(Nc3nc(-c4cccc(NC(=O)c5ccc(Cl)cc5)c4)sc3C(=O)O)cc2)CC1	0.134 µM	90.9%	23.3 µM	71.6%	7.02 µM	
